This is a sample that favours compounds with a hit; in the whole collection about 1.1% have one here.
Arr AP2 block = blocks beta-arrestin peptide binding to AP2 adaptin; FITC-arrestin peptide / GST-AP2 beads, flow cytometry; AP2 beta2 appendage carries R879A mutation; inhibition, % at 10 µM; actives 0.31% (n = 340,000); AID 504490;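 active = inhibition above a set limit, near 3 SD of compounds lacking own fluorescence, cut at about 54% in these data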;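 note: plate controls were DMSO wells for no effect and 5 µM unlabelled arrestin peptide for full effect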
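Measured by: flow cytometry, FL1 (488/535 nm); Material: AP2 appendage R879A on GSH beads; Evaluation: percent response; Timing: pre-incubation 12 min, peptide binding 1 h, room temperature; Also added: 50 nM FITC-arrestin peptide; Medium: PBS with 0.05% Tween 20 and 0.1% BSA.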
SENP1 FRET inh = SENP1 (human) catalytic domain inhibition; inhibition, % at 10 µM; recombinant SENP1 catalytic domain, CyPet-SUMO1-YPet FRET cleavage; actives 0.21% (n = 360,000);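 active = inhibition at least 30% at 10 µM, raw YFP signal under a set limit, fluorescence ratio 0.5 to 1.5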;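 note: 0% = enzyme with DMSO and 100% = no enzyme wells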
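Material – human SENP1 catalytic domain · Input – SENP1 enzyme, 20 pM final · Compound dosing – single concentration of 10 µM compound, 0.5% DMSO final · Timing – enzyme reaction for 50 min at room temperature, dark · Measured by – FRET fluorescence in CFP and YFP emission channels · Control set – no-enzyme wells low, DMSO-plus-enzyme wells high control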
FAS-TE inh = blocks the thioesterase domain of human fatty acid synthase; P49327; recombinant FAS-TE, OMFH fluorogenic substrate, fluorescence endpoint; inhibition, % at 15 µM; actives 0.67% (n = 360,000); AID 602261;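 active = compounds whose normalised, plate-corrected inhibition of enzyme fluorescence in the single-dose primary screen is 50% or more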;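 note: 0% = DMSO with enzyme and 100% = substrate without enzyme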
Target sequence (P49327 whole entry, looked up, the tested form may be a part): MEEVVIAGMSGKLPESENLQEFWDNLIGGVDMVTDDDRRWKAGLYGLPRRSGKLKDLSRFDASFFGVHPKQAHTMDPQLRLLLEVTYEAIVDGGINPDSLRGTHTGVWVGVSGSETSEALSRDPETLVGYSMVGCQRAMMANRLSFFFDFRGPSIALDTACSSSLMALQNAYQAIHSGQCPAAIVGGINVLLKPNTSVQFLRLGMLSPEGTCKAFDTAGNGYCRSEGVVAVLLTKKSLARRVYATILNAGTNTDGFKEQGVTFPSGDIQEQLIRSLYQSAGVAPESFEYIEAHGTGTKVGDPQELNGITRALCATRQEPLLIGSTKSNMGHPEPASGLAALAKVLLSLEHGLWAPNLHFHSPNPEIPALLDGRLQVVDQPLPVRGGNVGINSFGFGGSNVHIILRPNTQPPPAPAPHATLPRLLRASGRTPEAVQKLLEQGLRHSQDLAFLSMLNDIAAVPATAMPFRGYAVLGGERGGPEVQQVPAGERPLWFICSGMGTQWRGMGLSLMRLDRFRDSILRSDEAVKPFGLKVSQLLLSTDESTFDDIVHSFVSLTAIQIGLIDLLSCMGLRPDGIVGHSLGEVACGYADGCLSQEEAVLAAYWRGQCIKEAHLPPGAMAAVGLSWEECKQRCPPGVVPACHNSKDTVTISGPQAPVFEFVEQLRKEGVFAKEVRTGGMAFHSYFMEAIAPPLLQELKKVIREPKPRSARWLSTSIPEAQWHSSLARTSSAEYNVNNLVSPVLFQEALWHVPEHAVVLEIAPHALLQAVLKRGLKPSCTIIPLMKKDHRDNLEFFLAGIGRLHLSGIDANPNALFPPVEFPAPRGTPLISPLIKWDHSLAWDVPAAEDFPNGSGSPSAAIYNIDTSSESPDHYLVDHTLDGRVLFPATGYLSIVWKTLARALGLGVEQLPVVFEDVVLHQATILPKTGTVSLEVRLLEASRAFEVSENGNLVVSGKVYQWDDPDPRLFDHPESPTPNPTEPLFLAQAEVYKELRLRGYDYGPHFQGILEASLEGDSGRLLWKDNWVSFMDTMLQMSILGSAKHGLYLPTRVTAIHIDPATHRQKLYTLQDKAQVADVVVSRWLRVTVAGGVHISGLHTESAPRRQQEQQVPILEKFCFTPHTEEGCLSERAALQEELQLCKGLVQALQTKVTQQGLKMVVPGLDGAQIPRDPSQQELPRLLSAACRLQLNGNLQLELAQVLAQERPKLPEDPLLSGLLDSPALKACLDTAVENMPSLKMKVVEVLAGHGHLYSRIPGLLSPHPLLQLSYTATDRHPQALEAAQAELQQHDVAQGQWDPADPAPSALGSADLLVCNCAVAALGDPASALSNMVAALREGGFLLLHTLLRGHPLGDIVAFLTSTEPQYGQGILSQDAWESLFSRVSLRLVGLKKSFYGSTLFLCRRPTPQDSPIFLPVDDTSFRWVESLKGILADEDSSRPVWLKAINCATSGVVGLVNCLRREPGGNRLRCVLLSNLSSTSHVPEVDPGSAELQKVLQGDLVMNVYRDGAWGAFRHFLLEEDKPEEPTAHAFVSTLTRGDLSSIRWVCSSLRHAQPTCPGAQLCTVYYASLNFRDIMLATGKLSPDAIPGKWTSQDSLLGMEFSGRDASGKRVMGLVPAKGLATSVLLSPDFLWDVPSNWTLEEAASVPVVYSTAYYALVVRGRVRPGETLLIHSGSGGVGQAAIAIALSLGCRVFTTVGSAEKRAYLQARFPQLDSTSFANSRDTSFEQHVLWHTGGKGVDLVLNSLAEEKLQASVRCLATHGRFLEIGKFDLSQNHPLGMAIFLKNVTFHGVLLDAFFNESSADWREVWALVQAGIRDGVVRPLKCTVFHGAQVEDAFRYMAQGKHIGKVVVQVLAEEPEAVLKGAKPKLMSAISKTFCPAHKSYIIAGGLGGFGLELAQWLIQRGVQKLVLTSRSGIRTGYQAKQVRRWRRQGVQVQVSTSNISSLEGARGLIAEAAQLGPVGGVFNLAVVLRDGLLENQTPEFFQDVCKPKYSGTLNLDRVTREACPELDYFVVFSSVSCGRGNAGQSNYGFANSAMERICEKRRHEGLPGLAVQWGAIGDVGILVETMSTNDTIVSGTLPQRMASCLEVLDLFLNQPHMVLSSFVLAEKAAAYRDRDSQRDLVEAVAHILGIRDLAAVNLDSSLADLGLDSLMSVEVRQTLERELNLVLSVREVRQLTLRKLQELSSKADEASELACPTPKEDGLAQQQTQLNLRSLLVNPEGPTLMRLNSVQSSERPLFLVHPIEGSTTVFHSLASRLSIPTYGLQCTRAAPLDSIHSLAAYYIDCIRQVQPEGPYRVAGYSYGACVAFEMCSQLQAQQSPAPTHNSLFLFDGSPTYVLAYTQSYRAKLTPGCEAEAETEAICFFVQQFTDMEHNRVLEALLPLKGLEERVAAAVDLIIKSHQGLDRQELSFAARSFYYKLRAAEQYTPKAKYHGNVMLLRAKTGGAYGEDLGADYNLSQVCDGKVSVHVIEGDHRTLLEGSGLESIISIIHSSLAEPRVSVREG
JMJD2C inh = blocks human GASC-1 demethylase activity; AID 2099; GST-JMJD2C(1-420) H3K9me3 demethylation, DELFIA europium; Q9H3R0; actives 0.069% (n = 330,000); inhibition, % at 2.35 µM;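 active = more than half of a compound's replicate wells show inhibition beyond 50%, single wells judged on their own value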;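 note: signal counts dimethyl H3K9 product captured on neutravidin plate; 0% = median of DMSO wells and 100% = 0.3 times that DMSO median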
Arr AP2 CP1 = blocks beta-arrestin peptide binding to human AP2 | shares compounds with Arr AP2 block | GST-AP2 beads, FITC arrestin peptide binding, flow cytometry; GST-fused beta2-adaptin appendage, R879A mutant | inhibition, % at 10 µM | actives 2% (n = 1,300);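 active = inhibition above a set limit, roughly 3 SD of non-fluorescent compound noise, cut at about 38% in these data; inactive = inhibition at or below that limit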;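 note: loss of bead fluorescence from 50 nM FITC arrestin peptide bound to appendage; 0% = negative control wells and 100% = excess unlabelled arrestin peptide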
GST GSH counter = counter-screen for beta-arrestin AP2 inhibitors: GST-GSH bead binding; shares compounds with Arr AP2 block; GST-fluorescein binding to GSH beads, fluorescence; inhibition, % at 10 µM; actives 2% (n = 1,300); AID 588338;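 active = inhibition above 50%, about 3 SD of the inhibition seen with non-fluorescent compounds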;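 note: fluorescein maleimide labelled GST captured on 4 micron glutathione beads; higher means more loss of bead fluorescence from quenching or blocked binding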
Active calls of the source: *; . = no result given.

SMILES	Arr AP2 block	SENP1 FRET inh	FAS-TE inh	JMJD2C inh	Arr AP2 CP1	GST GSH counter
O=c1c2c3c(sc2nc(NCCO)n1Cc1ccco1)CCCCC3	8.4	-0.4	14.1	52.5	.	.
Cn1c2ccccc2c2ccc3c(c21)C(=O)C=CC3=O	69.6*	-5.8	18.0	.	55.5*	1.8
COc1ccc(S(=O)(=O)N2CCN(C)CC2)cc1NC(=O)c1ccccc1	-6.1	-0.3	-0.2	0.7	-3.3	-6.5
CCN1C(=O)[C@@H]2[C@@H]3CN(S(=O)(=O)c4ccc(C)cc4)[C@@H](c4cccc5ccccc45)[C@@H]3C(=O)C[C@@H]2C1=O	.	-29.2	-7.2	.	.	.
Cc1ccc(N(CC(=O)N2CCN(c3ccc(F)cc3)CC2)S(=O)(=O)c2c(C)nn(C)c2C)cc1	16.9	-1.7	0.5	-27.5	.	.
Cc1ccc2cc(CN(CC3CCCO3)C(=O)NC3CCCCC3)c(=O)[nH]c2c1C (stereo not given)	12.3	4.5	43.8	-1.8	-1.6	-4.5
CC(=O)c1ccccc1NC(=O)c1cc(S(=O)(=O)N2CCOCC2)ccc1N1CCCC1	-0.9	1.7	35.3	-60.6	1.4	-7.1
Cc1ccc(NC(=O)Nc2cnccn2)cc1C	8.8	1.0	-0.8	1.5	2.8	-1.6
N#Cc1ccccc1OCC(=O)OCC(=O)NCc1ccc2c(c1)OCO2	54.9*	6.1	-6.3	7.5	4.8	-5.1
Cc1ccc(CCCNC(=O)C2CCC(=O)N(Cc3cccc(F)c3)C2)cc1 (stereo not given)	8.1	1.9	-8.6	-0.9	-10.1	3.0
COc1ccc(CNc2cccnc2Cl)cc1	.	2.2	0.8	.	.	.
CC(C)COc1ccc(C(=O)OC2CC(C)(C)OCC2CN(C)C)cc1 (stereo not given)	2.8	1.2	-3.5	-8.7	.	.
Cc1cc(C)c(C)c(C(=O)COC(=O)CNC(=O)CN2C(=O)c3ccccc3C2=O)c1C	7.4	0.4	-6.7	4.0	.	.
Cc1cc(C)c(NC(=O)CC(=O)c2ccccc2)c(Cl)c1	-11.6	0.9	2.4	19.3	11.2	-5.2
COc1ccccc1-n1nnnc1SCC(=O)NC1CC1	6.6	2.3	-3.2	-4.3	.	.
CC(C)CNC(=O)c1cc(S(=O)(=O)N2CCOCC2)ccc1N1CCCC1	55.2*	1.2	-5.4	2.7	8.9	-5.7
Cc1ccc(NC(=O)CNS(=O)(=O)c2ccc(F)cc2)cc1C	55.3*	3.9	-0.8	-4.4	-7.0	-4.7
CCn1cnc2cc(NS(=O)(=O)c3ccc(OC)c(OC)c3)ccc21	61.1*	-0.3	-5.1	-18.6	1.8	-4.7
CCCSc1ccc([C@@H]2[C@@H]3C(=O)N(C)C(=O)[C@@H]3[C@]3(C(=O)OC)CCCN23)cc1OC	59.8*	-3.9	-5.0	.	-5.4	-6.9
COc1ccc2c(CC(=O)N3CCc4ccccc43)coc2c1	-2.4	-5.6	5.9	4.7	.	.
COc1ccc2c(c1)c1ccc3c(c1n2C)C(=O)C=CC3=O	56.9*	-55.5	12.8	.	32.5	3.1
COc1cc(-c2nnc(COC(=O)C3c4ccccc4Oc4ccccc43)o2)cc(OC)c1OC	-1.1	0.1	10.1	-20.9	.	.
COc1ccc(/C=N/N2C(=O)CSC2=S)cc1	24.8	-0.3	-8.1	-1.4	.	.
O=C(CN(C(=O)c1csnn1)c1cccc(F)c1)NC1CCCC1	28.7	1.1	-3.9	-2.8	.	.
O=C(NCc1nnc2c(C(F)(F)F)cc(Cl)cn12)c1cccs1	56.0*	-4.4	22.0	8.0	14.1	-1.7
SMILES	Arr AP2 block	SENP1 FRET inh	FAS-TE inh	JMJD2C inh	Arr AP2 CP1	GST GSH counter
COc1ccc(CCNC(=O)c2cc(S(=O)(=O)N3CCOCC3)ccc2N2CCCC2)cc1OC	-11.3	4.5	-5.5	7.4	-11.4	2.5
CC(=O)N/N=C\c1cccc(OC/C=C/c2ccccc2)c1	58.0*	0.7	4.2	-6.9	-15.8	-0.1
Cc1ccc(-n2nc3c(c2NC(=O)c2cc4ccccc4o2)CS(=O)(=O)C3)cc1	57.2*	2.5	5.9	-2.4	0.4	-1.9
CCN1Cc2cc(OC)ccc2-c2ccccc2S1(=O)=O	14.2	4.5	-1.1	.	.	.
N=c1c(S(=O)(=O)c2ccccc2)cc2c(=O)n3ccccc3nc2n1C1CCCCC1	10.6	-12.6	16.8	.	.	.
Cc1ccccc1NC(=O)COC(=O)/C=C/c1cccc(C(F)(F)F)c1	2.5	2.0	-5.5	-0.9	.	.
Cc1nc(NCCN2CCOCC2)c2oc3ccccc3c2n1	54.9*	-0.8	-6.6	18.2	14.6	-5.8
CCCCNC(=O)N1c2ccccc2CC1C (stereo not given)	57.2*	0.0	-13.7	-2.3	13.4	-8.8
Cc1ccc(NC(=O)N(Cc2cccs2)Cc2cc3cc4c(cc3[nH]c2=O)OCO4)cc1	.	.	.	-9.7	.	.
Cn1c(N)c(C(=O)COC(=O)c2cncc(Br)c2)c(=O)n(C)c1=O	60.8*	-7.9	-1.6	3.5	-8.8	5.9
CCc1ccc(CN(C(=O)c2ccco2)C2CCS(=O)(=O)C2)cc1 (stereo not given)	66.9*	0.1	-2.0	-12.3	-14.8	-1.3
Cc1cccc(CN2CCN(C(C)C(=O)NC(C)c3ccccc3)CC2)c1 (stereo not given)	56.3*	-4.4	-1.4	4.4	-10.5	-8.3
CC(C)(C)c1cc(C(=O)Nc2cccnc2)cc(C(=O)Nc2cccnc2)c1	61.0*	-0.7	-1.0	5.6	4.4	-0.3
COC(=O)/C=C1\SC(N2CCOCC2)=C(c2ccc(OC)cc2)C1=O	8.5	0.0	-5.0	-8.6	.	.
COc1ccc(NC(=O)Nc2cnccn2)c(OC)c1	-5.7	1.2	-8.1	-3.4	10.9	-5.0
COCCn1c(SCC(=O)NC2CC2)nc2ccccc21	-3.7	-2.0	-10.4	2.8	.	.
NC(=O)C1CCN(C(=O)CCNS(=O)(=O)c2cc(Br)cnc2N)CC1	-11.8	0.9	-5.0	0.9	.	.
Cc1cc([N+](=O)[O-])nn1CC(=O)Nc1c(C)n(C)n(-c2ccccc2)c1=O	1.9	0.4	0.3	-31.3	.	.
COc1ccc(CCN(Cc2cc3cccc(C)c3[nH]c2=O)C(=O)NC2CCCCC2)cc1OC	8.6	0.4	1.0	0.3	-1.5	-4.8
Cc1ccc(NC(=O)Nc2cnccn2)cc1	44.5	0.8	-3.5	13.5	-7.8	9.7
CCN1CCN(S(=O)(=O)c2ccc(OC)c(NC(=O)c3ccccc3)c2)CC1	3.0	2.3	-3.8	2.5	4.3	-2.1
CC(=O)c1ccc(-n2ccc(=O)cc2)cc1	60.2*	2.5	-4.4	-16.9	-4.7	-3.7
CC[C@@H]1Cc2[nH][nH]c(=O)c2[C@H](CC(C)C)O1	.	2.4	-8.4	.	.	.
CC12CC3CC(C)(C1)CC(C(O)CN1CCOCC1)(C3)C2 (stereo not given)	16.2	0.6	-2.7	4.1	.	.
O=c1cc(-c2ccc(O)cc2)oc2c(C3O[C@H](CO)[C@@H](O)[C@H](O)[C@H]3O)c(O)cc(O)c12 (stereo not given in full)	17.2	0.6	-3.0	.	.	.
O=C(NCCN1CCCC1=O)C1CCC(=O)N(CCc2cccc(F)c2)C1 (stereo not given)	59.2*	1.6	-4.1	6.3	-10.7	-2.0

Bioassay records: PubChem, several laboratories
